According to ChEMBL document CHEMBL1131075, “New aza-dipeptide analogues as potent and orally absorbed HIV-1 protease inhibitors: candidates for clinical development” (J Med Chem, 1998):

Key:
Mus musculus [1] = assay: Drug concentration in blood sample was analyzed by reversed phase HPLC 30 min (c90) after oral application of 120 mg/kg in a standardized formulation; format: functional; conditions: in the assay text read “90 min” for “30 min”
Summary of the method: (§1)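 Female Balb/c mice with free access to food and water, dosed by gavage at 120 mg/kg. Compound dissolved in DMSO at 240 mg/mL, then diluted 1:20 with aqueous 20% hydroxypropyl-β-cyclodextrin, giving a suspension. Four mice per time point; heart blood taken at 30 and 90 min. Plasma deproteinated with acetonitrile and quantified by reversed-phase HPLC-UV against a plasma calibration curve.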

[2] = target: Human immunodeficiency virus type 1 protease (Human immunodeficiency virus 1) (UniProt Q72874); assay: concentration of compound required to inhibit 90% of RT production in HIV-1/MN-infected MT-2 cells.; format: functional, cell-based; conditions: MT2
Summary of the method: (§2)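 HIV-1/MN virus stocks taken from culture supernatant of chronically infected H9/HIV-1/MN cells and used to infect MT-2 cells. Antiviral effect read out as percent reduction of reverse transcriptase activity. ED50 and ED90 are the concentrations giving 50% and 90% inhibition of RT production. Values are averages of at least three determinations.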

Mus musculus [3] = assay: Drug concentration in blood sample was analyzed by reversed phase HPLC 30 min (c30) after oral application of 120 mg/kg in a standardized formulation; format: functional; summary of the method: as §1
[4] = system: Human immunodeficiency virus 1; assay: Antiviral activity against HIV-1 protease inhibitor-resistant strain(CGP 61755 resistant)of the HI virus(Mutant: V32I,M46I,L63P,I84A); format: functional
Summary of the method: (§3)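 CEM-SS cells were infected with each HIV-1 strain (MOI 0.001-0.005) for 4 h at 37 °C, then washed and plated at 20 000 cells/well with serial 3-fold compound dilutions in triplicate at 37 °C, 5% CO2. Compound was kept at constant final concentration through cell splitting on day 4 and medium replacement on day 7. Supernatant RT activity was assayed on days 4, 7 and 10. Value is the lowest concentration giving total inhibition of replication until day 10, averaged over at least three determinations.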

[5] = system: Human immunodeficiency virus 1; assay: Antiviral activity against HIV-1 protease inhibitor-resistant strain(Wild type) of the HI virus; format: functional; summary of the method: as §3
[6] = system: Human immunodeficiency virus 1; assay: Antiviral activity against HIV-1 protease inhibitor-resistant strain(saquinavir resistant) of the HI virus.(Mutant: G48V,L90M); format: functional; summary of the method: as §3
[7] = system: Human immunodeficiency virus 1; assay: Antiviral activity against HIV-1 protease inhibitor-resistant strain(indinavir resistant)of the HI virus(L10R,M46I,L63P,V82T,I84V); format: functional; summary of the method: as §3
[8] = target: Human immunodeficiency virus type 1 protease (Human immunodeficiency virus 1) (UniProt Q72874); assay: Concentration required to inhibit 50% of RT production in HIV-1/MN-infected MT-2 cells.; format: functional, cell-based; conditions: MT2; summary of the method: as §2
[9] = system: Human immunodeficiency virus 1; assay: Antiviral activity against HIV-1 protease inhibitor-resistant strain(CGP 61755 resistant)of the HI virusMutant: K45I,A71Tmix,L76F,I84Vmix); format: functional; summary of the method: as §3
[10] = system: Human immunodeficiency virus 1; assay: Antiviral activity against HIV-1 protease inhibitor-resistant strain(indinavir resistant) of the HI virus(L10R,M46I,L63P,V82T,I84V); format: functional; summary of the method: as §3
[11] = system: Human immunodeficiency virus 1; assay: Antiviral activity against HIV-1 protease inhibitor-resistant strain(CGP 61755 resistant) of the HI virusMutant: K45I,A71Tmix,L76F,I84Vmix); format: functional; summary of the method: as §3
[12] = system: Human immunodeficiency virus 1; assay: Antiviral activity against HIV-1 protease inhibitor-resistant strain(CGP 61755 resistant) of the HI virus(Mutant: V32I,M46I,L63P,I84A); format: functional; summary of the method: as §3

Row | SMILES | ED90 [2] | ED50 [8] | c90 (Mus musculus [1]) | c30 (Mus musculus [3]) | ED [4] | ED [5] | ED [6] | ED [7] | ED [9] | ED [10] | ED [11] | ED [12]
1 | COC(=O)N[C@H](C(=O)N[C@@H](Cc1ccccc1)[C@@H](O)CN(Cc1ccc(-c2ccccc2)cc1)NC(=O)[C@@H](NC(=O)OC)C(C)(C)C)C(C)(C)C | 3 nM | 0.7 nM | 4.9 µM | 5.5 µM | 0.9 µM | 0.01 µM | 0.01 µM | 0.1 µM | 0.3 µM |  |  | 
2 | CCN(CC)c1ccc(CN(C[C@H](O)[C@H](Cc2ccccc2)NC(=O)[C@@H](NC(=O)OC)C(C)(C)C)NC(=O)[C@@H](NC(=O)OC)C(C)(C)C)cc1 | 10 nM | 1.6 nM | 7.6 µM | 11.8 µM |  |  |  |  |  |  |  | 
3 | COC(=O)N[C@H](C(=O)N[C@@H](Cc1ccccc1)[C@@H](O)CN(Cc1ccc(-c2nnn(C)n2)cc1)NC(=O)[C@@H](NC(=O)OC)C(C)(C)C)C(C)(C)C | 10 nM | 0.8 nM | 14.7 µM | 20.3 µM |  | 0.01 µM | 0.01 µM |  |  | 0.1 µM | 0.9 µM | 
4 | COC(=O)N[C@H](C(=O)N[C@@H](Cc1ccccc1)[C@@H](O)CN(Cc1ccc(-c2nccs2)cc1)NC(=O)[C@@H](NC(=O)OC)C(C)(C)C)C(C)(C)C | 3 nM | 0.5 nM | 10.2 µM | 9.1 µM |  | 0.01 µM | 0.004 µM |  |  | 0.1 µM | 0.3 µM | 
5 | COC(=O)N[C@H](C(=O)N[C@@H](Cc1ccccc1)[C@@H](O)CN(Cc1ccc(-c2ccccc2)cc1)NC(=O)[C@@H](NC(=O)OC)C(C)(C)C)C(C)C | 3 nM | 1.5 nM | 5.4 µM | 6.3 µM |  |  |  |  |  |  |  | 
6 | COC(=O)N[C@H](C(=O)N[C@@H](Cc1ccccc1)[C@@H](O)CN(CCC(C)C)NC(=O)[C@@H](NC(=O)OC)C(C)C)C(C)C | 30 nM | 2.7 nM | 0.4 µM | <0.2 µM |  |  |  |  |  |  |  | 
7 | COC(=O)N[C@H](C(=O)N[C@@H](Cc1ccccc1)[C@@H](O)CN(Cc1ccc(-c2ccccn2)cc1)NC(=O)[C@@H](NC(=O)OC)C(C)(C)C)C(C)(C)C [ATAZANAVIR] | 3 nM | 1.4 nM | 31.8 µM | 21.8 µM |  | 0.01 µM | 0.004 µM |  |  | 0.03 µM | 0.3 µM | 0.3 µM
8 | CCOC(=O)N[C@H](C(=O)N[C@@H](Cc1ccccc1)[C@@H](O)CN(CC1CCCCC1)NC(=O)[C@@H](NC(=O)OCC)C(C)C)C(C)C | 1000 nM | 55 nM | 7.8 µM | 6.7 µM |  |  |  |  |  |  |  | 
9 | COC(=O)N[C@H](C(=O)N[C@@H](Cc1ccccc1)[C@@H](O)CN(Cc1ccc(-c2nnn(C(C)(C)C)n2)cc1)NC(=O)[C@@H](NC(=O)OC)C(C)(C)C)C(C)(C)C | 3 nM | 0.8 nM | 4.6 µM | 4.2 µM |  |  |  |  |  |  |  | 

More lines, main results first:

Row | ED90 [2] | ED50 [8] | SMILES | c90 (Mus musculus [1]) | c30 (Mus musculus [3]) | ED [4] | ED [5] | ED [6] | ED [7] | ED [9] | ED [10] | ED [11] | ED [12]
10 | 30 nM | 5.6 nM | COC(=O)N[C@H](C(=O)N[C@@H](Cc1ccccc1)[C@@H](O)CN(Cc1ccc(-c2cncs2)cc1)NC(=O)[C@@H](NC(=O)OC)C(C)C)C(C)C | 0.1 µM | 1.8 µM |  |  |  |  |  |  |  | 
11 | 10 nM | 2.1 nM | COC(=O)N[C@H](C(=O)N[C@@H](Cc1ccccc1)[C@@H](O)CN(Cc1ccc(-c2nccs2)cc1)NC(=O)[C@@H](NC(=O)OC)C(C)(C)C)C(C)C | 14.9 µM | 17.5 µM |  |  |  |  |  |  |  | 
12 | 10 nM | 2 nM | COC(=O)N[C@H](C(=O)N[C@@H](Cc1ccccc1)[C@@H](O)CN(Cc1ccc(-c2ccccn2)cc1)NC(=O)[C@@H](NC(=O)OC)C(C)(C)C)C(C)C | 12.7 µM | 13.8 µM |  |  |  |  |  |  |  | 
13 | 3 nM | 0.7 nM | COC(=O)N[C@H](C(=O)NN(Cc1ccc(-c2ccccc2)cc1)C[C@H](O)[C@H](Cc1ccccc1)NC(=O)[C@@H](NC(=O)OC)C(C)(C)C)C(C)C | 1.1 µM | 0.6 µM |  |  |  |  |  |  |  | 
14 | 10 nM | 1.9 nM | COC(=O)N[C@H](C(=O)NN(Cc1ccc(-c2cncs2)cc1)C[C@H](O)[C@H](Cc1ccccc1)NC(=O)[C@@H](NC(=O)OC)C(C)(C)C)C(C)C | 5.7 µM | 8.5 µM |  |  |  |  |  |  |  | 
15 | 10 nM | 1.8 nM | COC(=O)N[C@H](C(=O)N[C@@H](Cc1ccccc1)[C@@H](O)CN(Cc1ccc(-c2ccccc2)cc1)NC(=O)[C@@H](NC(=O)OC)C(C)C)C(C)C | 0.3 µM | <0.1 µM |  |  |  |  |  |  |  | 
16 | 3 nM | 0.8 nM | COC(=O)N[C@H](C(=O)N[C@@H](Cc1ccccc1)[C@@H](O)CN(Cc1ccc(-c2cncs2)cc1)NC(=O)[C@@H](NC(=O)OC)C(C)(C)C)C(C)(C)C | 9.9 µM | 12.6 µM |  |  |  |  |  |  |  | 
17 | 30 nM | 5.4 nM | CCOC(=O)N[C@H](C(=O)NN(Cc1ccc(-c2ccccn2)cc1)C[C@H](O)[C@H](Cc1ccccc1)NC(=O)[C@@H](NC(=O)OC)C(C)C)C(C)C | 0.2 µM | 0.5 µM |  |  |  |  |  |  |  | 
18 | 10 nM | 2.6 nM | COC(=O)N[C@H](C(=O)NN(Cc1ccc(-c2ccccn2)cc1)C[C@H](O)[C@H](Cc1ccccc1)NC(=O)[C@@H](NC(=O)OC)C(C)(C)C)C(C)C | 13.3 µM | 15.3 µM |  |  |  |  |  |  |  | 
19 | 30 nM | 7.4 nM | COC(=O)N[C@H](C(=O)N[C@@H](Cc1ccccc1)[C@@H](O)CN(Cc1ccc(-c2ccccn2)cc1)NC(=O)[C@@H](NC(=O)OC)C(C)C)C(C)C | 2.2 µM | 2.7 µM |  |  |  |  |  |  |  | 
20 | 10 nM | 1.4 nM | COC(=O)N[C@H](C(=O)N[C@@H](Cc1ccccc1)[C@@H](O)CN(Cc1ccc(-c2cncs2)cc1)NC(=O)[C@@H](NC(=O)OC)C(C)(C)C)C(C)C | 4.4 µM | 8.5 µM |  |  |  |  |  |  |  | 
21 | 3 nM | 1.2 nM | CCOC(=O)N[C@H](C(=O)NN(Cc1ccc(-c2cncs2)cc1)C[C@H](O)[C@H](Cc1ccccc1)NC(=O)[C@@H](NC(=O)OC)C(C)(C)C)C(C)C | 1.4 µM | 1.4 µM |  |  |  |  |  |  |  | 
22 | 10 nM | 2.8 nM | CCC(C)[C@H](NC(=O)OC)C(=O)N[C@@H](Cc1ccccc1)[C@@H](O)CN(Cc1ccc(-c2ccccn2)cc1)NC(=O)[C@@H](NC(=O)OC)C(C)C (stereo partly specified) | 0.3 µM | 0.4 µM |  |  |  |  |  |  |  | 
